Assay results published in ChEMBL document CHEMBL5506001 (J Med Chem, 2024).
Converted amounts (≈) assume the structure as drawn. Blank lines part the entries; values can stand above or below the molecule they belong to. The source made the active and inactive calls. No cut-off for these calls is given here.

How the values were obtained:
[1] = organism: Oryctolagus cuniculus; conditions: Fast skeletal myofibrils
[2] = organism: Bos taurus; assay: Activation of full-length myosin ATPase activity in bovine Cardiomyofibril at 0.01 to 100 uM in presence of CaCl2 and ATP by HTS assay; type: tissue-based; conditions: dose 0.01-100 µM
[3] = organism: Bos taurus; assay: Activation of full-length myosin ATPase activity in bovine Cardiomyofibril in presence of CaCl2 and ATP by HTS assay; type: tissue-based
Outline: (§1)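 Calcium-stimulated ATPase activity of cardiac myofibrils (bovine), slow skeletal myofibrils (bovine masseter), fast skeletal myofibrils (rabbit) or chicken gizzard smooth muscle myosin; 10-point dose response up to 40 μM.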

[4] = organism: Bos taurus; assay: Activation of full-length myosin ATPase activity in bovine slow skeletal myofibrils at 0.01 to 100 uM in presence of CaCl2 and ATP by HTS assay; type: tissue-based; conditions: dose 0.01-100 µM
[5] = Solubility of compound at pH 6.8 incubated for 12 hrs by HPLC analysis; type: physicochemical; conditions: buffer, pH 6.8, 12 h
Outline: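 Agitated 12 h at room temperature in pH 6.8 monopotassium phosphate JP2 buffer, filtered, quantified by HPLC against a standard.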

[6] = organism: Bos taurus; assay: Activation of Myosin S1 ATPase activity in bovine Cardiomyofibril at 40 uM in presence of bovine cardiac thin filament; type: tissue-based; conditions: filed as activator
[7] = organism: Gallus gallus; conditions: Gizzard
[8] = organism: Oryctolagus cuniculus; assay: Activation of full-length myosin ATPase activity in rabbit fast skeletal myofibrils at 0.01 to 40 uM in presence of CaCl2 and ATP by HTS assay; conditions: dose 0.01-40 µM
[9] = organism: Bos taurus; assay: Activation of full-length myosin ATPase activity in bovine slow skeletal myofibrils in presence of CaCl2 and ATP by HTS assay; type: tissue-based; conditions: filed as activator
Outline: as §1

[10] = organism: Oryctolagus cuniculus; assay: Activation of Myosin S1 ATPase activity in rabbit fast skeletal myofibrils at 40 uM in presence of bovine cardiac thin filament; type: tissue-based; conditions: filed as activator
[11] = biological target: cGMP-inhibited 3',5'-cyclic phosphodiesterase 3A (Homo sapiens, UniProt Q14432); assay: Inhibition of PDE3A (unknown origin) using cAMP as substrate preincubated for 20 mins followed by substrate addition measured after 30 mins by HTS assay
cGMP-inhibited 3',5'-cyclic phosphodiesterase 3A, sequence (Q14432 whole entry): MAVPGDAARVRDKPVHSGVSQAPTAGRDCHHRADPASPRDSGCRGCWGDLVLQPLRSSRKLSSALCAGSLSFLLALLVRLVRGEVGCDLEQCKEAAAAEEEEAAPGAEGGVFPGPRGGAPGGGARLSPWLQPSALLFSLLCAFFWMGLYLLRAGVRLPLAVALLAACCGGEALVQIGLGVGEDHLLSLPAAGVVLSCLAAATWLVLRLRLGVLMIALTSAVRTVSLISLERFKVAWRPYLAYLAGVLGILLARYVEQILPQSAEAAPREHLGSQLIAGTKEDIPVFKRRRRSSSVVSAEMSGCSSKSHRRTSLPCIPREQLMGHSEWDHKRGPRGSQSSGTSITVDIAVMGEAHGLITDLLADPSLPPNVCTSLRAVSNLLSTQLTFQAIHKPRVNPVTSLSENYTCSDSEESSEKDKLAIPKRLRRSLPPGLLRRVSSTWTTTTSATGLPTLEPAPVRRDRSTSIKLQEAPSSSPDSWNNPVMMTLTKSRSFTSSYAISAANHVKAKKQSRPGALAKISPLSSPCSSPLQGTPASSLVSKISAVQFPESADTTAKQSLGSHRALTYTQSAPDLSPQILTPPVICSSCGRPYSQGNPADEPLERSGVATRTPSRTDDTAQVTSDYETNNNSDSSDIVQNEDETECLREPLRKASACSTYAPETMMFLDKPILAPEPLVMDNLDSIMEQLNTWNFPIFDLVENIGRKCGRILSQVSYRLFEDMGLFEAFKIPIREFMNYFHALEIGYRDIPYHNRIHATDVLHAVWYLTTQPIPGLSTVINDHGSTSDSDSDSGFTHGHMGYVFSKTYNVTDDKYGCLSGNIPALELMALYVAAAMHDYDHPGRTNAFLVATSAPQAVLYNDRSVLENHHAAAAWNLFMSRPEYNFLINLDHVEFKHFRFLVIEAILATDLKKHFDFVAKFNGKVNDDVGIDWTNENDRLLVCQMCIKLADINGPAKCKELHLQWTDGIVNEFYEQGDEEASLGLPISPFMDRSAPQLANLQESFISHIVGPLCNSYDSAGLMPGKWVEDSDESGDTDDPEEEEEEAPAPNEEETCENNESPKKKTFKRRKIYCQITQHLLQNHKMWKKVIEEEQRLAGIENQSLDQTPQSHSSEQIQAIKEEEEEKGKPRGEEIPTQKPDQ
Outline: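 PDE3A preincubated with compound in 50 mM Tris, 5 mM MgCl₂, pH 7.5, for 20 min at room temperature. Then 0.2 µM cAMP substrate added for 30 min at room temperature, followed by a PDELight stop/detection mix.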

[12] = organism: Gallus gallus; assay: Activation of full-length myosin ATPase activity in chicken Gizzard at 0.01 to 40 uM in presence of CaCl2 and ATP by HTS assay; conditions: dose 0.01-40 µM
[13] = tested on: Cardiac muscle cell; assay: Induction of Sprague-Dawley rat Cardiomyocyte contractility assessed as increase in myocyte relaxation velocity at 10 uM incubated for 5 mins by imaging analysis relative to control; type: functional; set-up: scale not given: the % may be the effect or the level left
[14] = tested on: Cardiac muscle cell; assay: Induction of Sprague-Dawley rat Cardiomyocyte contractility assessed as increase in myocyte fractional shortening at 10 uM incubated for 5 mins by imaging analysis; type: functional, cell-based
[15] = tested on: Cardiac muscle cell; assay: Induction of Sprague-Dawley rat Cardiomyocyte contractility assessed as increase in myocyte relaxation time at 10 uM incubated for 5 mins by imaging analysis relative to control; type: functional; set-up: scale not given: the % may be the effect or the level left
[16] = tested on: Cardiac muscle cell; assay: Induction of Sprague-Dawley rat Cardiomyocyte contractility by measuring myocyte relaxation time at 10 uM incubated for 5 mins by imaging analysis; type: functional
[17] = tested on: Cardiac muscle cell; assay: Induction of Sprague-Dawley rat Cardiomyocyte contractility by measuring myocyte relaxation velocity at 10 uM incubated for 5 mins by imaging analysis; type: functional
[18] = Half life in Sprague-Dawley rat at 0.5 mg/kg,iv administered as bolus injection measured after 24 hrs by HPLC analysis; type: ADME, organism-based; conditions: in vivo
Outline: (§2)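 Male Sprague-Dawley rats given a single intravenous bolus; blood sampled from just before dosing to 24 h after; compound in blood or plasma measured by HPLC against a standard.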

[19] = Plasma protein binding in rat assessed as unbound fraction at 5 uM incubated for 6 hrs by equilibrium dialysis based HPLC analysis; type: ADME, cell-free
Outline: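 Equilibrium dialysis: compound added at 5 μM to the buffer chamber, shaken against rat plasma for 6 h at 37 °C. Both chambers analysed by HPLC against standards; reported as % unbound.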

[20] = Clearance in Sprague-Dawley rat at 0.5 mg/kg,iv administered as bolus injection measured after 24 hrs by HPLC analysis; type: ADME, organism-based; conditions: in vivo
Outline: as §2

[21] = Volume of distribution in Sprague-Dawley rat at 0.5 mg/kg,iv administered as bolus injection measured after 24 hrs by HPLC analysis; type: ADME, organism-based; conditions: in vivo
Outline: as §2

Structure (SMILES): O=c1[nH]c(=O)c2cc(S(=O)(=O)Nc3ccc(N4CCCCCC4)cc3)ccc2[nH]1
EC40 [1]: > 39.2 µM | Activity [2]: inactive | EC40 ([3]; filed as activator): 1.1 µM | Activity [4]: inactive | solubility [5]: 2.3 µM (≈ 0.953 µg/mL) | Activity [6]: Active | EC40 [7]: > 39.2 µM | Activity [8]: inactive | EC40 [9]: 1.7 µM | Activity [10]: Active | IC50 [11]: 2.3 µM | Activity [12]: inactive | Activity [13]: 23% | Activity [14]: Active | Activity [15]: 30% | Time [16]: 0.308 s | Activity [17]: 55.4 um/s

Structure (SMILES): O=c1[nH]c(=O)c2cc(S(=O)(=O)Nc3ccccc3)ccc2[nH]1
EC40 [3]: > 39 µM

Structure (SMILES): C[C@@H]1C[C@H](C)CN(c2ccc(NS(=O)(=O)c3ccc4c(c3)c(=O)[nH]c(=O)n4C)cn2)C1
EC40 ([3]; filed as activator): 11.1 µM

Structure (SMILES): O=c1[nH]c(=O)c2cc(S(=O)(=O)Nc3ccc(-c4ccccc4)cc3)ccc2[nH]1
EC40 [1]: > 39.2 µM | EC40 ([3]; filed as activator): < 0.1 µM | solubility [5]: 2.4 µM (≈ 0.944 µg/mL) | EC40 [7]: > 39.2 µM | EC40 [9]: < 0.1 µM | IC50 [11]: 4.6 µM

Structure (SMILES): C[C@@H]1CCCN(c2ccc(NS(=O)(=O)c3ccc4c(c3)c(=O)[nH]c(=O)n4C)cn2)C1
EC40 ([3]; filed as activator): 4.3 µM

Structure (SMILES): O=c1[nH]c2ccc(S(=O)(=O)Nc3ccc(-c4ccccc4)cc3)cc2[nH]1
EC40 ([3]; filed as activator): 5.5 µM | Activity [6]: Active | Activity [10]: Active

Structure (SMILES): C[C@@H]1C[C@@H](C)CN(c2ccc(NS(=O)(=O)c3ccc4c(c3)c(=O)[nH]c(=O)n4C)cn2)C1
EC40 ([3]; filed as activator): 0.5 µM

Structure (SMILES): Cc1nc2cc(OCCN3CCOCC3)c(S(=O)(=O)Nc3ccc(N4C[C@H](C)C[C@@H](C)C4)nc3)cc2c(=O)[nH]1
EC40 ([3]; filed as activator): 0.7 µM | IC50 [11]: > 40 µM | t1/2 [18]: 0.6 h | fraction unbound at 6 h, 5 µM [19]: 0.037 | clearance [20]: 0.426 L/h/kg | Vd [21]: 3.8 L/kg

Structure (SMILES): COc1cc2nc(C)[nH]c(=O)c2cc1S(=O)(=O)Nc1ccc(N2C[C@H](C)C[C@@H](C)C2)nc1
EC40 ([3]; filed as activator): 0.7 µM | IC50 [11]: > 40 µM | t1/2 [18]: 2.3 h | fraction unbound at 6 h, 5 µM [19]: 0.008 | clearance [20]: 0.006 L/h/kg

More lines, now with the values ahead:

EC40 [3]: > 39 µM
Structure (SMILES): CN(c1ccc(-c2ccccc2)cc1)S(=O)(=O)c1ccc2[nH]c(=O)[nH]c(=O)c2c1

EC40 ([3]; filed as activator): 4.5 µM | IC50 [11]: > 40 µM
Structure (SMILES): Cc1nc2ccc(S(=O)(=O)Nc3ccc(N4C[C@H](C)C[C@@H](C)C4)nc3)cc2c(=O)[nH]1

EC40 [3]: > 30 µM
Structure (SMILES): Cn1c(=O)[nH]c(=O)c2cc(S(=O)(=O)Nc3ccc(N4CCCCC4)nc3)ccc21

EC40 [3]: > 33 µM
Structure (SMILES): C[C@H]1CCCN(c2ccc(NS(=O)(=O)c3ccc4c(c3)c(=O)[nH]c(=O)n4C)cn2)C1

EC40 [3]: > 39 µM
Structure (SMILES): O=c1[nH]c(=O)c2cc(S(=O)(=O)Nc3cnc(-c4ccccc4)nc3)ccc2[nH]1

EC40 ([3]; filed as activator): 18 µM
Structure (SMILES): O=c1[nH]c(=O)c2cc(S(=O)(=O)Nc3ccc(-c4ccccc4)cn3)ccc2[nH]1

EC40 ([3]; filed as activator): < 0.1 µM | IC50 [11]: 4.6 µM
Structure (SMILES): Cn1c(=O)[nH]c(=O)c2cc(S(=O)(=O)Nc3ccc(-c4ccccc4)cc3)ccc21

EC40 ([3]; filed as activator): 1.4 µM | IC50 [11]: > 40 µM | t1/2 [18]: 1.1 h | fraction unbound at 6 h, 5 µM [19]: 0.012 | clearance [20]: 0.198 L/h/kg | Vd [21]: 1.8 L/kg
Structure (SMILES): CNc1cc2nc(C)[nH]c(=O)c2cc1S(=O)(=O)Nc1ccc(N2C[C@H](C)C[C@@H](C)C2)nc1

EC40 ([3]; filed as activator): 21.9 µM
Structure (SMILES): C[C@H]1C[C@H](C)CN(c2ccc(NS(=O)(=O)c3ccc4c(c3)c(=O)[nH]c(=O)n4C)cn2)C1

EC40 ([3]; filed as activator): 5.3 µM
Structure (SMILES): O=c1[nH]c(=O)c2cc(S(=O)(=O)Nc3ccc(-c4ccccc4)nc3)ccc2[nH]1
